Laboratory results reported in ChEMBL document CHEMBL5634162, “Cyclohexylalanine-Containing α-Helical Amphipathic Peptide Targets Cardiolipin, Rescuing Mitochondrial Dysfunction in Kidney Injury” (J Med Chem, 2024).
Active and inactive are the calls of the source. The calls are words filed in the database; no cut-off is given here. Where a SMILES comes first, the peptide text is derived from it. Bridges are numbered along the chain shown (N, C = ends). Roman numbers before positions name the chains, in order. [ ]: non-standard residue; d: D form. The star is where a group is joined. 5TAMRA = CN(C)c1ccc2c(c1)Oc1cc(N(C)C)ccc1C21OC(=O)c2cc(C(=O)*)ccc21; Cha = N[C@@H](CC1CCCCC1)C(=O)O

Key:
[1] = system: Lipid bilayer; experiment: Binding affinity to DLCL-rich POPC/POPE by fluorescence based analysis
[2] = system: Lipid bilayer; experiment: Binding affinity to cardiolipin-rich POPC/POPE by fluorescence based analysis
In short: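 NBD-labelled peptide monomer at 1 μM in PBS, mixed with liposomes of POPC/POPE (2:1) containing 10% CL, with CL-free POPC/POPE liposomes for comparison. Association was followed by NBD fluorescence (ex 467/em 536 nm), n = 3. For dissociation, liposomes were at 100 μM and unlabelled acetylated peptide was added stepwise up to 40 μM, with a 10 min dark incubation before each read.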

[3] = Drug localization in mitochondria of human HeLa cells at EC50 incubated for 3 hrs by fluorescence based assay; assay type: ADME

| Structure (SMILES) | Activity [1] | Activity [2] | Drug uptake [3] |
| --- | --- | --- | --- |
| CC(=O)N[C@@H](CC1CCCCC1)C(=O)N[C@@H](CS)C(=O)N[C@@H](CCCNC(=N)N)C(=O)N[C@@H](CC(C)C)C(=O)N[C@@H](CC1CCCCC1)C(=O)N[C@@H](CCCNC(=N)N)C(=O)N[C@@H](CCCNC(=N)N)C(=O)N[C@@H](CC1CCCCC1)C(=O)N[C@@H](CS)C(=O)N[C@@H](CCCNC(=N)N)C(N)=O (Ac-[Cha]CRL[Cha]RR[Cha]CR-NH2) | Active | Active |  |
| CC(=O)N[C@@H](CC1CCCCC1)C(=O)N[C@H]1CSSC[C@@H](C(=O)N[C@@H](CCCNC(=N)N)C(N)=O)NC(=O)[C@H](CC(C)C)NC(=O)[C@H](CCCNC(=N)N)NC(=O)[C@H](CCCNC(=N)N)NC(=O)[C@H](CC2CCCCC2)NC(=O)[C@H](CC2CCCCC2)NC(=O)[C@H](CCCNC(=N)N)NC(=O)[C@@H](NC(=O)[C@H](CC2CCCCC2)NC(=O)c2ccc3c(c2)C(=O)OC32c3ccc(N(C)C)cc3Oc3cc(N(C)C)ccc32)CSSC[C@@H](C(=O)N[C@@H](CCCNC(=N)N)C(N)=O)NC(=O)[C@H](CC(C)C)NC(=O)[C@H](CCCNC(=N)N)NC(=O)[C@H](CCCNC(=N)N)NC(=O)[C@H](CC2CCCCC2)NC(=O)[C@H](CC2CCCCC2)NC(=O)[C@H](CCCNC(=N)N)NC1=O (I: Ac-[Cha]CR[Cha][Cha]RRLCR-NH2 / II: 5TAMRA-[Cha]CR[Cha][Cha]RRLCR-NH2; disulfide I:2-II:9, I:9-II:2) |  |  | 53% |
| CC(=O)N[C@@H](CC1CCCCC1)C(=O)N[C@H]1CSSC[C@@H](C(=O)N[C@@H](CCCNC(=N)N)C(N)=O)NC(=O)[C@H](CC2CCCCC2)NC(=O)[C@H](CCCNC(=N)N)NC(=O)[C@H](CCCNC(=N)N)NC(=O)[C@H](CC2CCCCC2)NC(=O)[C@H](CC2CCCCC2)NC(=O)[C@H](CCCNC(=N)N)NC(=O)[C@@H](NC(=O)[C@H](CC2CCCCC2)NC(=O)c2ccc3c(c2)C(=O)OC32c3ccc(N(C)C)cc3Oc3cc(N(C)C)ccc32)CSSC[C@@H](C(=O)N[C@@H](CCCNC(=N)N)C(N)=O)NC(=O)[C@H](CC2CCCCC2)NC(=O)[C@H](CCCNC(=N)N)NC(=O)[C@H](CCCNC(=N)N)NC(=O)[C@H](CC2CCCCC2)NC(=O)[C@H](CC2CCCCC2)NC(=O)[C@H](CCCNC(=N)N)NC1=O (I: Ac-[Cha]CR[Cha][Cha]RR[Cha]CR-NH2 / II: 5TAMRA-[Cha]CR[Cha][Cha]RR[Cha]CR-NH2; disulfide I:2-II:9, I:9-II:2) |  |  | 53% |
